ChEMBL document CHEMBL3244179, “Potential inhibitors of S-adenosylmethionine-dependent methyltransferases. 7. Role of the ribosyl moiety in enzymatic binding of S-adenosyl-L-homocysteine and S-adenosyl-L-methionine” (J Med Chem, 1978)

Experiments:
[1] = Retardation factor, Rf of the compound on silica gel GF containing EtOH-HOAc-H2O (20:2:2)/0.1 M phosphate buffer at 7.4 by chromatography; type: physicochemical; settings: pH 7.4
Method in brief: (§1)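 TLC plates carried a 250 μm silica gel GF layer. Spots were located visually under UV light, and with ninhydrin for amine-containing compounds.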

[2] = target: T1, Catechol O-methyltransferase (Rattus norvegicus) (UniProt P22734); test: Inhibition of Sprague-Dawley rat liver COMT at 2 mM by radiochemical technique
T1 sequence (whole entry): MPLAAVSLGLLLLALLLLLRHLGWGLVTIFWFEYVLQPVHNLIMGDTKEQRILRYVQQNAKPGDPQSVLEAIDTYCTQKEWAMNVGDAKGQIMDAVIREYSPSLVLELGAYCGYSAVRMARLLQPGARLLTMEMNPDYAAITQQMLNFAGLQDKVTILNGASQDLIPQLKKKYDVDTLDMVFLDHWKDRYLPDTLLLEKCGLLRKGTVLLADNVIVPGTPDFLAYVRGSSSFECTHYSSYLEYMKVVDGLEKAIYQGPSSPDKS
Method in brief: (§2)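 Rat liver COMT, purified by a published method, was tested with inhibitor at 0.2 or 2.0 mM, SAM-14CH3 (0.05 μCi, 1.0 mM final) and 3,4-dihydroxybenzoate (2.0 mM final) in buffer. Incubation was at 37 °C. Activity was measured radiochemically by extracting the radiolabeled methylated product.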

[3] = target: Histamine N-methyltransferase (Cavia porcellus) (UniProt Q9EST2); test: Inhibition of guinea pig HMT at 0.2 mM by radiochemical technique
Method in brief: (§3)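 HMT from guinea pig brain, purified by a published method, was tested with inhibitor at 0.2 or 2.0 mM, SAM-14CH3 (0.05 μCi, 1.0 mM final) and histamine (1.0 mM final) in buffer. Incubation was at 37 °C. Activity was measured radiochemically by extracting the radiolabeled product.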

[4] = target: T2, Phenylethanolamine N-methyltransferase (Bos taurus) (UniProt P10938); test: Inhibition of bovine adrenal medulla PNMT at 2 mM by radiochemical technique
T2 sequence (whole entry): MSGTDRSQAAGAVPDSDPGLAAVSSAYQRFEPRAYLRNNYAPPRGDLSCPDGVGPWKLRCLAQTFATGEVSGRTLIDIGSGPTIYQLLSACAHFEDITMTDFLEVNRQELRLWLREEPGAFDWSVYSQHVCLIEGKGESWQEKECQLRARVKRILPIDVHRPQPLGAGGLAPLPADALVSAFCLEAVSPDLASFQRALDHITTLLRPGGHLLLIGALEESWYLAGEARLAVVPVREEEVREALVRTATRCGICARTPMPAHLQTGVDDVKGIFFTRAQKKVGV
Method in brief: (§4)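 Bovine adrenal medulla PNMT, purified by a published method, was tested with inhibitor at 0.2 or 2.0 mM, SAM-14CH3 (0.05 μCi, 1.0 mM final) and DL-β-phenylethanolamine (1.0 mM final) in buffer. Incubation was at 37 °C. Activity was measured radiochemically by extracting the labeled product.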

[5] = target: T1, Catechol O-methyltransferase (Rattus norvegicus); test: Inhibition of Sprague-Dawley rat liver COMT at 0.2 mM by radiochemical technique; method in brief: as §2
[6] = target: T2, Phenylethanolamine N-methyltransferase (Bos taurus); test: Inhibition of bovine adrenal medulla PNMT at 0.2 mM by radiochemical technique; method in brief: as §4
[7] = target: T3, Acetylserotonin O-methyltransferase (Bos taurus) (UniProt P10950); test: Inhibition of bovine pineal gland HIOMT at 0.2 mM by radiochemical technique
T3 sequence (whole entry): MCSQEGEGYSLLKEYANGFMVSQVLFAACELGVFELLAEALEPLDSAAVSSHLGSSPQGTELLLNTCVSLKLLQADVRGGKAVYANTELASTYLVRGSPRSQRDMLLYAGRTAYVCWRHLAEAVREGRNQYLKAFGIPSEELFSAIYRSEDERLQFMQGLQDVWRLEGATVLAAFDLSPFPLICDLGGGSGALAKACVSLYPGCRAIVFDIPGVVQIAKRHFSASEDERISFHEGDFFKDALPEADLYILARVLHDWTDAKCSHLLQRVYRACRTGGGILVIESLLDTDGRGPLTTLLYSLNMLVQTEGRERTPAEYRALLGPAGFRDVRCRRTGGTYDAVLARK
Method in brief: (§5)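 Bovine pineal gland HIOMT, purified by a published method, was tested with inhibitor at 0.2 or 2.0 mM, SAM-14CH3 (0.05 μCi, 1.0 mM final) and N-acetylserotonin (1.0 mM final) in buffer. Incubation was at 37 °C. Product formation was read radiochemically after extraction of the labeled product.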

[8] = Retardation factor, Rf of the compound on silica gel GF containing 5% Na2HPO4 by chromatography; type: physicochemical; method in brief: as §1
[9] = target: Histamine N-methyltransferase (Cavia porcellus) (UniProt Q9EST2); test: Inhibition of guinea pig HMT at 2 mM by radiochemical technique; method in brief: as §3
[10] = target: T3, Acetylserotonin O-methyltransferase (Bos taurus); test: Inhibition of bovine pineal gland HIOMT at 2 mM by radiochemical technique; method in brief: as §5
[11] = target: Histamine N-methyltransferase (Cavia porcellus) (UniProt Q9EST2); test: Inhibition of guinea pig HMT at 1 mM by radiochemical technique
[12] = target: T2, Phenylethanolamine N-methyltransferase (Bos taurus); test: Inhibition of bovine adrenal medulla PNMT at 1 mM by radiochemical technique
[13] = target: T2, Phenylethanolamine N-methyltransferase (Bos taurus); test: Inhibition of bovine adrenal medulla PNMT at 0.4 mM by radiochemical technique
[14] = target: Histamine N-methyltransferase (Cavia porcellus) (UniProt Q9EST2); test: Inhibition of guinea pig HMT at 0.4 mM by radiochemical technique
[15] = target: T3, Acetylserotonin O-methyltransferase (Bos taurus); test: Inhibition of bovine pineal gland HIOMT at 0.4 mM by radiochemical technique
[16] = target: T3, Acetylserotonin O-methyltransferase (Bos taurus); test: Inhibition of bovine pineal gland HIOMT at 1 mM by radiochemical technique
[17] = target: T1, Catechol O-methyltransferase (Rattus norvegicus); test: Inhibition of Sprague-Dawley rat liver COMT at 0.4 mM by radiochemical technique
[18] = target: T1, Catechol O-methyltransferase (Rattus norvegicus); test: Inhibition of Sprague-Dawley rat liver COMT at 1 mM by radiochemical technique

Sequence of Histamine N-methyltransferase (Cavia porcellus) (Q9EST2 whole entry): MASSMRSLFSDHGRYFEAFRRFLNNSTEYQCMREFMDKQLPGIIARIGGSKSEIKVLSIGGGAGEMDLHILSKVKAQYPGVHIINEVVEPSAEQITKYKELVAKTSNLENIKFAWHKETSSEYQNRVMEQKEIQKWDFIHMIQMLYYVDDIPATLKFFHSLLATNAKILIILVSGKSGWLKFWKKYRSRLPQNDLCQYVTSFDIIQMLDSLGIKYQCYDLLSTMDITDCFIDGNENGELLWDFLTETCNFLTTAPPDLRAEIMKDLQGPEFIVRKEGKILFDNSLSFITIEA

Row | SMILES | Rf [1] | inhibition [2] | inhibition [3] | inhibition [4] | inhibition [5] | inhibition [6] | inhibition [7] | Rf [8] | inhibition [9] | inhibition [10] | inhibition [11] | inhibition [12] | inhibition [13] | inhibition [14] | inhibition [15] | inhibition [16] | inhibition [17] | inhibition [18]
1 | Nc1ncnc2c1ncn2[C@@H]1O[C@H](CSCC(N)C(=O)O)[C@@H](O)[C@H]1O (single isomer, unassigned) | 0.79 | 5% | 14% | 27% | 0% | 11% | 12% | 0.74 | 43% | 33% | – | – | – | – | – | – | – | –
2 | Nc1ncnc2c1nnn2[C@@H](CO)O[C@@H](CO)CSCC[C@@H](N)C(=O)O | 0.58 | 17% | 0% | 10% | 0% | 0% | 12% | 0.69 | 0% | 31% | – | – | – | – | – | – | – | –
3 | Nc1ncnc2c1ncn2[C@@H](CO)O[C@@H](CO)CSCC[C@@H](N)C(=O)O | 0.72 | 26% | 0% | 16% | 0% | 8% | 9% | 0.65 | 19% | 26% | – | – | – | – | – | – | – | –
4 | Nc1nnnc2c1ncn2[C@@H]1O[C@H](CSCCC(N)C(=O)O)[C@@H](O)[C@H]1O (single isomer, unassigned) | 0.79 | – | – | – | – | – | – | 0.7 | – | – | 8% | 58% | 38% | 0% | 23% | 39% | 3% | 6%
5 | C[S+](CC[C@@H](N)C(=O)O)C[C@H](CO)O[C@H](CO)n1cnc2c(N)ncnc21 (some centres undefined) | 0.11 | 14% | 0% | 21% | 7% | 1% | 0% | 0.46 | 0% | 8% | – | – | – | – | – | – | – | –
6 | C[S+](CC[C@H](N)C(=O)[O-])C[C@H]1O[C@@H](n2cnc3c(N)ncnc32)[C@H](O)[C@@H]1O (some centres undefined) [ADEMETIONINE] | 0.2 | – | – | – | – | – | – | 0.34 | – | – | – | – | – | – | – | – | – | –
7 | Nc1ncnc2c1ncn2[C@@H]1O[C@H](CSCCC(N)C(=O)O)[C@@H](O)[C@H]1O (single isomer, unassigned) | – | 22% | 73% | 32% | 5% | 14% | 1% | – | 99% | 6% | – | – | – | – | – | – | – | –
8 | Nc1ncnc2c1ncn2[C@@H]1O[C@H](CSCC[C@H](N)C(=O)O)[C@@H](O)[C@H]1O [S-ADENOSYLHOMOCYSTEINE] | 0.73 | 87% | 40% | 92% | 39% | 49% | 71% | 0.73 | 89% | 94% | – | – | – | – | – | – | – | –
9 | Nc1ncnc2c1ncn2[C@@H](CO)O[C@@H](CO)CSC[C@@H](N)C(=O)O | 0.75 | 12% | 0% | 15% | 0% | 10% | 0% | 0.63 | 3% | 0% | – | – | – | – | – | – | – | –
10 | Nc1ncnc2c1ncn2[C@@H](CO)O[C@@H](CO)CSCC[C@H](N)C(=O)O | 0.72 | 25% | 0% | 0% | 2% | 0% | 0% | 0.65 | 0% | 6% | – | – | – | – | – | – | – | –
11 | Nc1ncnc2c1ncn2[C@@H]1O[C@H](C[S+]([O-])CC[C@@H](N)C(=O)O)[C@@H](O)[C@H]1O (some centres undefined) | 0.74 | 42% | 0% | 22% | 14% | 10% | 0% | 0.72 | 9% | 0% | – | – | – | – | – | – | – | –
12 | Nc1ncnc2c1nnn2[C@@H]1O[C@H](CSCCC(N)C(=O)O)[C@@H](O)[C@H]1O (single isomer, unassigned) | 0.72 | – | – | – | – | – | 49% | 0.71 | – | 89% | – | – | – | – | – | – | – | –
13 | Nc1nnnc2c1ncn2[C@@H](CO)O[C@@H](CO)CSCC[C@@H](N)C(=O)O | 0.66 | 5% | 0% | 15% | 4% | 0% | 18% | 0.69 | 0% | 25% | – | – | – | – | – | – | – | –
14 | Nc1ncnc2c1ncn2[C@@H](CO)O[C@@H](CO)C[S+]([O-])CC[C@@H](N)C(=O)O (some centres undefined) | 0.74 | 22% | 0% | 17% | 5% | 9% | 7% | 0.6 | 0% | 16% | – | – | – | – | – | – | – | –
